Source: ChEMBL document CHEMBL1122688, “Antimycotic azoles. 7. Synthesis and antifungal properties of a series of novel triazol-3-ones” (1984)

Legend:
[1] = system: Candida albicans; test: In vitro antifungal activity against Candida albicans; type: functional
Summary of the method: (§1)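 Fungal growth-inhibition screen (Godefroi method) against dermatophytes, yeasts, moulds and other fungi. The value is the lowest concentration (µg/mL) giving total inhibition of growth, tested up to 100 µg/mL.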

[2] = system: Cryptococcus neoformans; test: In vitro antifungal activity against Cryptococcus neoformans; type: functional; summary of the method: as §1
[3] = In vitro antifungal activity against Mucor sp; type: functional; summary of the method: as §1
[4] = system: Candida tropicalis; test: In vitro antifungal activity against Candida tropicalis; type: functional; summary of the method: as §1
[5] = system: Trichophyton rubrum; test: In vitro antifungal activity against Trichophyton rubrum; type: functional; summary of the method: as §1
[6] = system: Phialophora verrucosa; test: In vitro antifungal activity against Phialophora verrucosa; type: functional; summary of the method: as §1
[7] = system: Saprolegnia; test: In vitro antifungal activity against Saprolegnia sp; type: functional; summary of the method: as §1
[8] = system: Sporothrix schenckii; test: In vitro antifungal activity against Sporothrix schenck ii; type: functional; summary of the method: as §1
[9] = system: Microsporum canis; test: In vitro antifungal activity against Microsporum canis; type: functional; summary of the method: as §1
[10] = system: Aspergillus fumigatus; test: In vitro antifungal activity against Aspergillus fumigatus; type: functional; summary of the method: as §1
[11] = system: Trichophyton benhamiae; test: In vitro antifungal activity against Trichophyton mentagrophytes; type: functional, Arthroderma benhamiae; summary of the method: as §1
[12] = In vivo activity against vaginal candidoses in rats, measured as the ratio of animals cured/animals infected (C/I) at dose 2.5 mg/kg; C/I = 0/2; type: functional
[13] = In vivo activity against microsporosis guinea pig, measured as the ratio of animals cured/animals infected (C/I) at dose 2.5 mg/kg; C/I = 0/2; type: functional
[14] = In vivo activity against vaginal candidoses in rats, measured as the ratio of animals cured/animals infected (C/I) at dose 2.5 mg/kg; C/I = 1/2; type: functional
[15] = In vivo activity against microsporosis guinea pig, measured as the ratio of animals cured/animals infected (C/I) at dose 10 mg/kg; C/I = 2/2; type: functional
[16] = In vivo activity against microsporosis guinea pig, measured as the ratio of animals cured/animals infected (C/I) at dose 10 mg/kg; C/I = 0/2; type: functional

| SMILES | Inhibition [1] [µg/mL] | Inhibition [2] [µg/mL] | Inhibition [3] [µg/mL] | Inhibition [4] [µg/mL] | Inhibition [5] [µg/mL] | Inhibition [6] [µg/mL] | Inhibition [7] [µg/mL] | Inhibition [8] [µg/mL] | Inhibition [9] [µg/mL] | Inhibition [10] [µg/mL] | Inhibition [11] [µg/mL] | C/I ratio [12] | C/I ratio [13] | C/I ratio [14] | C/I ratio [15] | C/I ratio [16] |
| --- | --- | --- | --- | --- | --- | --- | --- | --- | --- | --- | --- | --- | --- | --- | --- | --- |
| CCn1ncn(-c2ccc(N3CCN(c4ccc(OC[C@@H]5COC(Cn6ccnc6)(c6ccc(Cl)cc6Cl)O5)cc4)CC3)cc2)c1=O (stereo partly specified) | 100 | >100 | >100 | 100 | 10 | >100 | >100 | >100 | >100 | >100 | 100 | 0 |  |  |  |  |
| O=c1n(-c2ccc(N3CCN(c4ccc(OC[C@@H]5COC(Cn6cncn6)(c6ccc(Cl)cc6Cl)O5)cc4)CC3)cc2)cnn1C1CCCC1 (stereo partly specified) | >100 | >100 | >100 | >100 | >100 | >100 | >100 | >100 | >100 | >100 | 100 |  | 0 | 1 | 2 |  |
| Oc1nncn1-c1ccc(N2CCN(c3ccc(OC[C@@H]4COC(Cn5ccnc5)(c5ccc(Cl)cc5Cl)O4)cc3)CC2)cc1 (stereo partly specified) | >100 | >100 | >100 | 100 | >100 | >100 | >100 | >100 | >100 | >100 | 100 | 0 |  |  |  |  |
| CC(C)Cn1ncn(-c2ccc(N3CCN(c4ccc(OC[C@@H]5COC(Cn6ccnc6)(c6ccc(Cl)cc6Cl)O5)cc4)CC3)cc2)c1=O (stereo partly specified) | 100 | >100 | > 100 | >100 | >100 | >100 | >100 | >100 | >100 | >100 | 100 |  |  | 1 |  | 0 |
| CCc1nnc(O)n1-c1ccc(N2CCN(c3ccc(OC[C@@H]4COC(Cn5ccnc5)(c5ccc(Cl)cc5Cl)O4)cc3)CC2)cc1 (stereo partly specified) | 100 | >100 | >100 | 100 | >100 | >100 | >100 | >100 | >100 | >100 | >100 |  | 0 |  |  |  |
| CCCn1nc(C)n(-c2ccc(N3CCN(c4ccc(OC[C@@H]5COC(Cn6ccnc6)(c6ccc(Cl)cc6Cl)O5)cc4)CC3)cc2)c1=O (stereo partly specified) | 100 | >100 | >100 | 100 | >100 | >100 | >100 | >100 | >100 | >100 | >100 | 0 |  |  |  |  |
| Oc1nncn1-c1ccc(N2CCN(c3ccc(OC[C@@H]4COC(Cn5cncn5)(c5ccc(Cl)cc5Cl)O4)cc3)CC2)cc1 (stereo partly specified) | >100 | >100 | >100 | >100 | >100 | >100 | >100 | >100 | >100 | >100 | >100 |  |  |  |  | 0 |
| Cc1nnc(O)n1-c1ccc(N2CCN(c3ccc(OC[C@@H]4COC(Cn5ccnc5)(c5ccc(Cl)cc5Cl)O4)cc3)CC2)cc1 (stereo partly specified) | 100 | 100 | >100 | 10 | 10 | >100 | >100 | >100 | >100 | >100 | 10 |  |  |  |  | 0 |
| Cc1nn(C(C)C)c(=O)n1-c1ccc(N2CCN(c3ccc(OC[C@@H]4COC(Cn5cncn5)(c5ccc(Cl)cc5Cl)O4)cc3)CC2)cc1 (stereo partly specified) | >100 | >100 | >100 | 10 | >100 | >100 | >100 | >100 | >100 | >100 | 100 |  |  | 1 |  | 0 |
| O=c1n(-c2ccc(N3CCN(c4ccc(OC[C@@H]5COC(Cn6cncn6)(c6ccc(Cl)cc6Cl)O5)cc4)CC3)cc2)cnn1CC1CC1 (stereo partly specified) | 100 | >100 | >100 | >100 | 10 | 100 | >100 | >100 | >100 | >100 | 10 |  | 0 | 1 | 1 |  |
| CCn1nc(C)n(-c2ccc(N3CCN(c4ccc(OC[C@@H]5COC(Cn6ccnc6)(c6ccc(Cl)cc6Cl)O5)cc4)CC3)cc2)c1=O (stereo partly specified) | >100 | >100 | >100 | 100 | >100 | >100 | >100 | >100 | >100 | >100 | 100 | 0 | 0 |  |  |  |
| Cc1nnc(O)n1-c1ccc(N2CCN(c3ccc(OC[C@@H]4COC(Cn5cncn5)(c5ccc(Cl)cc5Cl)O4)cc3)CC2)cc1 (stereo partly specified) | >100 | 100 | >100 | 1 | 100 | 100 | >100 | >100 | >100 | >100 | 10 |  |  |  |  | 0 |
